From ChEMBL document CHEMBL1125672, “2-acetylpyridine thiosemicarbazones. 13. Derivatives with antifilarial activity” (1991)

Legend:
[1] = system: Brugia pahangi; experiment: anti-filarial Activity was measured against Brugia pahangi in jirds at 100 mg/kg/day(5 days) dose; format: functional
Outline: (§1)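 Jirds with established B. pahangi or A. viteae infections were given drug once daily for 5 days by subcutaneous injection, at the maximum tolerated dose and, where supply allowed, graded lower doses. Tolerance was first checked in noninfected jirds with a single 200 mg/kg oral or subcutaneous dose, watching 72 h for excessive weight loss or death. Macrofilarial suppression was the read-out.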

[2] = system: Acanthocheilonema viteae; experiment: anti-filarial Activity was measured against Acanthocheilonema viteae in jirds at 50 mg/kg/day(5 days) dose; format: functional; outline: as §1
[3] = system: Brugia pahangi; experiment: anti-filarial Activity was measured against Brugia pahangi in jirds at 50 mg/kg/day(5 days) dose; format: functional; outline: as §1
[4] = system: Acanthocheilonema viteae; experiment: anti-filarial Activity was measured against Acanthocheilonema viteae in jirds at 100 mg/kg/day(5 days) dose; format: functional; outline: as §1
[5] = system: Brugia pahangi; experiment: anti-filarial Activity was measured against Brugia pahangi in jirds at 25 mg/kg/day(5 days) dose; format: functional; outline: as §1
[6] = system: Acanthocheilonema viteae; experiment: anti-filarial Activity was measured against Acanthocheilonema viteae in jirds at 25 mg/kg/day(5 days) dose; format: functional; outline: as §1
[7] = system: Acanthocheilonema viteae; experiment: anti-filarial Activity was measured against Acanthocheilonema viteae in jirds at 75 mg/kg/day(5 days) dose; format: functional; outline: as §1
[8] = system: Brugia pahangi; experiment: anti-filarial Activity was measured against Brugia pahangi in jirds at 75 mg/kg/day(5 days) dose; format: functional; outline: as §1
[9] = system: Brugia pahangi; experiment: anti-filarial Activity was measured against Brugia pahangi in jirds at 12.5 mg/kg/day(5 days) dose; format: functional; outline: as §1
[10] = system: Acanthocheilonema viteae; experiment: anti-filarial Activity was measured against Acanthocheilonema viteae in jirds at 12.5 mg/kg/day(5 days) dose; format: functional; outline: as §1
[11] = system: Brugia pahangi; experiment: anti-filarial Activity was measured against Brugia pahangi in jirds at 6.25 mg/kg/day(5 days) dose; format: functional; outline: as §1
[12] = system: Acanthocheilonema viteae; experiment: anti-filarial Activity was measured against Acanthocheilonema viteae in jirds at 6.25 mg/kg/day(5 days) dose; format: functional; outline: as §1
[13] = system: Acanthocheilonema viteae; experiment: anti-filarial Activity was measured against Acanthocheilonema viteae in jirds at 1.56 mg/kg/day(5 days) dose; format: functional; outline: as §1
[14] = system: Acanthocheilonema viteae; experiment: anti-filarial Activity was measured against Acanthocheilonema viteae in jirds at 200 mg/kg/day(5 days) dose; format: functional; outline: as §1
[15] = system: Brugia pahangi; experiment: anti-filarial Activity was measured against Brugia pahangi in jirds at 200 mg/kg/day(5 days) dose; format: functional; outline: as §1
[16] = system: Brugia pahangi; experiment: anti-filarial Activity was measured against Brugia pahangi in jirds at 100 mg/kg/day(5 days) dose;toxic; format: functional, organism-based; outline: as §1
[17] = system: Brugia pahangi; experiment: anti-filarial Activity was measured against Brugia pahangi in jirds at 1.56 mg/kg/day(5 days) dose; format: functional; outline: as §1

SMILES	Suppression [1] [%]	Suppression [2] [%]	Suppression [3] [%]	Suppression [4] [%]	Suppression [5] [%]	Suppression [6] [%]	Suppression [9] [%]	Suppression [10] [%]	other results
C/C(=N\N=C(/S)Nc1c(N)c2ccccc2c2ccccc12)c1ccccn1	33	23	5	23					
C/C(=N\NC(=S)Nc1ccccc1)c1ccccn1		25	97		17	44			
C/C(=N\N=C(/S)Nc1ccc(C)cc1N)c1ccccn1	100	75	100	72	29	44			Suppression [7]: 72%; Suppression [8]: 100%
C/C(=N\N=C(/S)Nc1cccc(N)n1)c1ccccn1	55	14	5	14					
C/C(=N\NC(S)=Nc1ccccc1N)c1ccccn1.Cl.Cl	100	100	100	100	100	100	29	36	
C/C(=N\N=C(/S)N1CCCCCCCC1)c1ccccn1		74	16						
C/C(=N\NC(=S)N1CCN(c2ccccn2)CC1)c1ccccn1									Suppression [11]: -5%; Suppression [12]: 100%; Suppression [13]: 40%
C/C(=N\N=C(/S)N1CCCCC1)c1ccccn1							65	14	Suppression [11]: 18%; Suppression [12]: 25%
C/C(=N\N=C(/S)Nc1cccc(N)c1)c1ccccn1	17			43					
C/C(=N\N=C(/S)N1CCN(c2ccc(Cl)cc2)CC1)c1ccccn1	14			85	6				
C/C(=N\N=C(/S)Nc1cc2ccccc2cc1N)c1ccccn1	49	4		37					
C/C(=N\N=C(/S)Nc1ccccc1N)c1ccccc1	15			9	6	15			Suppression [14]: 19%; Suppression [15]: 71%
C/C(=N\N=C(/S)NCCN)c1ccccn1					26	72	-3	-40	
C/C(=N\NC(N)=S)c1ccccn1							53	42	Suppression [13]: 60%; Suppression [16]: Toxic; Suppression [17]: 41%
C/C(=N\NC(=S)N1CCCC1)c1ccccn1							86	31	Suppression [17]: 46%
C/C(=N\N=C(/S)Nc1ccc(N)cc1)c1ccccn1	39			34	5	9			Suppression [14]: 25%; Suppression [15]: 60%
